The subject of series [1] is Brain. Description: Drug level in APP51/16 transgenic mouse brain expressing human APP at 100 umol/kg, po administered twice at 3 hrs interval measured after 7 hrs of last dose. The conditions noted are these: in vivo.
Series [2] in a line: in vivo. The conditions noted are these: C57BL/6, mouse, brain/plasma, iv, 30 umol/kg.
Series [3] concerns Brain. Description: Drug level in APP51/16 transgenic mouse brain expressing human APP at 30 umol/kg, iv after 5 hrs. The format is ADME, organism-based. The conditions noted are these: in vivo. In short, it runs like this: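 Single i.v. dose of 30 µmol/kg in APP51/16 transgenic mice (human APP, brain-specific promoter), sacrificed 5 h after dosing. Compound level measured in brain.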

The nature of series [4]: Drug level in C57BL/6 mouse brain at 30 umol/kg, iv after 5 hrs. It counts as ADME, organism-based. The following applies: read-out: Drug uptake. The procedure, abridged:
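C57BL/6 mice, single i.v. dose of 30 µmol/kg. Compound levels in brain and plasma followed over 5 h; brain:plasma ratio from 5 min to 5 h.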

Series [5] can be described thus: in vivo. The conditions noted are these: C57BL/6, mouse, brain/plasma, iv, 30 umol/kg. This is another data set of the same source.
For series [6], the system named is Brain. Description: Drug level in APP51/16 transgenic mouse brain expressing human APP at 30 umol/kg, iv administered twice at 2 hrs interval measured after 3 hrs of last dose. The conditions noted are these: in vivo.

Drug uptake, Kp and concentration data for two molecules are collected here from ChEMBL document CHEMBL1151821, “Macrocyclic peptidomimetic beta-secretase (BACE-1) inhibitors with activity in vivo” (Bioorg Med Chem Lett, 2009).

Where only a bound is given, the exact number is not on record here.

`CC(C)c1ccc2c(c1)[C@@H](NC[C@@H](O)[C@@H]1C[C@H](C)CCCCCCCCC(=O)N(C)[C@@H](C)C(=O)N1)CC(C)(C)O2` had a Drug uptake in the series with Brain [1] of 1.5 µmol/kg.
Usually Kp stands for tissue or fluid exposure divided by exposure in the circulation. In turn, `CC(C)c1cccc(CNC[C@@H](O)[C@@H]2C[C@H](C)CCCCCCCCC(=O)N(C)[C@@H](C)C(=O)N2)c1` yielded a Kp at 5 h in the series “in vivo [2]” of 4. Further, the Drug uptake in the series with Brain [3] came to 1.3 µmol/kg; in the series on Brain [6], 4.3 µmol/kg. In addition, the concentration at 5 h in series [4] is above 1000 nM. The Kp at 5 min in the series “in vivo [5]” was 1.5.
